Results as given in PubChem BioAssay AID588478 (ICCB-Longwood Screening Facility, Harvard Medical School, 2011).
In all, about 330,000 compounds went through this assay and about 1,100 (0.33%) were called active.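 Rule for the calls: active = mean inhibition over replicate wells above about 20% (limit read from the data); inactive = the rest.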 The entries come from a sample that favours actives as a whole.

What follows are compounds tested against Ubiquitin carboxyl-terminal hydrolase isozyme L5 (Homo sapiens) (UniProt Q9Y5K5) (assay: proteasome-bound UCH37 DUB activity blockers – biochemical, Ub-AMC cleavage, fluorescence, primary screen (AID 588478;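 note: 0% = compound-free wells with enzyme and 100% = wells lacking proteasome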)). Details: purified proteasome/UCH37, Ub-AMC cleavage fluorescence; hits give high values; concentration not given here.
In short: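 assay system = human UCH37 enzyme supplied as purified proteasome complex | amount = proteasome at 0.15 nM in the dispensed enzyme solution | schedule = 30 min compound-proteasome preincubation then 25 min substrate reaction, room temperature | measured by = fluorescence, ex 355 nm, em 460 nm | benchmarks = no-proteasome wells (full inhibition) and compound-free wells (no inhibition)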

Ubiquitin carboxyl-terminal hydrolase isozyme L5 (Homo sapiens), sequence (Q9Y5K5 whole entry, looked up): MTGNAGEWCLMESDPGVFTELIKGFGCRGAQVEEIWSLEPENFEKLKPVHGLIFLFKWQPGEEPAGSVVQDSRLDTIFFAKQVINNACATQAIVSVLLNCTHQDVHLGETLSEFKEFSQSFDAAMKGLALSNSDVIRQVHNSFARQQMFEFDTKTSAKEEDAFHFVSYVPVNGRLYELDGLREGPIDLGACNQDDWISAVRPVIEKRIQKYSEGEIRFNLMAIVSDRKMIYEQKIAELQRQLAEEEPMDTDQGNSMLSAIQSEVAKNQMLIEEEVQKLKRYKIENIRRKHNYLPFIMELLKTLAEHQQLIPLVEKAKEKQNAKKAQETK

| SMILES | inhibition |
| --- | --- |
| O=C1NC(=O)N(c2ccccc2)C(=O)/C1=C/c1ccc([N+](=O)[O-])s1 | 5.15% (inactive) |
| Oc1ccc(C=NNP(=S)(c2ccccc2)c2ccccc2)cc1O | 2.56% (inactive) |
| CN1CCN(N=Cc2c[nH]c3ccccc23)CC1 | 3.94% (inactive) |
| Nc1nonc1C(=O)NN=Cc1ccc([N+](=O)[O-])o1 | 13.2% (inactive) |
| COc1ccc(N2C(=O)/C(=C/c3ccco3)C(=O)NC2=S)cc1 | 31.7% (active) |
| COc1cccc(C(=O)N2C[C@H]3C[C@@H](C2)c2cccc(=O)n2C3)c1 | 2.34% (inactive) |
| CC1=CC(=Cc2sc3ccccc3[n+]2C)C=C(C)O1 | 20.3% (active) |
| CNC(=O)Nc1ccc(C(=O)NN=CC23CC[C@@H](O)CC2(O)CC[C@@H]2[C@@H]3CCC3(C)C(C4=CC(=O)OC4)CCC23O)cc1 (stereo not given in full) | 3.8% (inactive) |
| CCCCCCCCCCCCn1ccc(=N)cc1 | 29.5% (active) |
| COC(=O)[C@H](Cc1ccccc1)NC(=O)Nc1ccc(S(N)(=O)=O)cc1 | 2.98% (inactive) |
| CCC(C)n1c(O)c(/C=N/Nc2nc3c(c(=O)n(C)c(=O)n3C)n2C)c(=O)[nH]c1=S (stereo not given) | 21.4% (active) |
| Cc1ccccc1/C=C\c1nc(O)c([N+](=O)[O-])c(=O)[nH]1 | 11.3% (inactive) |
| Brc1ccc2[nH]cc(C=NN3CCCCC3)c2c1 | 1.15% (inactive) |
| COc1cccc(N2C(=O)NC(=O)/C(=C\c3ccc([N+](=O)[O-])s3)C2=O)c1 | 11.5% (inactive) |
| COc1cc(C(=O)NC2CCN(Cc3ccccc3)CC2)cc(Cl)c1OC(C)C | 4.45% (inactive) |
| O=C(CN1CCN(S(=O)(=O)c2cccc(Cl)c2)CC1)N1CCCCC1 | 5.51% (inactive) |
| C=CCN1CC[C@]23c4c5ccc(O)c4O[C@H]2C(=NNC(=O)c2ccccc2)CC[C@@]3(O)[C@H]1C5 | 4.43% (inactive) |
| C#C[C@]1(O)CCC2C3CCC4=CC(=NOCC(=O)NC(C)C(=O)NC(CCSC)C(=O)O)CC[C@]4(C)C3CC[C@@]21C (stereo not given in full) | -1.31% (inactive) |
| COc1ccc(C=NN=C(N)N[N+](=O)[O-])c(OC)c1 | 18.6% (inactive) |
| CC12CCC3C(CCC4CC(=NO)CCC43C)C1CCC2O (stereo not given) | 2.36% (inactive) |
